Source: PubChem BioAssay (several laboratories)
This is a sample that favours compounds with a hit; in the whole collection about 5.8% have one here.
PLK1 kinase inh: inhibitors of human PLK1 kinase | P53350 | recombinant PLK1 kinase, TR-FRET peptide phosphorylation | inhibition, % at 10 µM | 97,000 tested, 0.53% active;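 active = inhibition of 50% or more in the single-concentration screen; inactive = inhibition below 50%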
Cav3 T inh: blocks human Cav3.2 T-type calcium channel. O95180. Cav3.2-expressing cells, Fluo-4 calcium fluorescence FDSS; hits give low values. B-score at 10 µM. 100,000 tested, 4% active. AID 449739;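 active = single-dose well whose peak fluorescence ratio is a statistical outlier from its plate by either plate-standardised score or position-corrected B-score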
FAK inh: inhibitors of human focal adhesion kinase; 97,000 tested, 0.84% active; inhibition, %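 (tested at 7 µM)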; AID 727; biochemical FAK kinase activity assay; Q05397; in the data active = inhibition above about 19%
Target sequence (Q05397 whole entry, looked up): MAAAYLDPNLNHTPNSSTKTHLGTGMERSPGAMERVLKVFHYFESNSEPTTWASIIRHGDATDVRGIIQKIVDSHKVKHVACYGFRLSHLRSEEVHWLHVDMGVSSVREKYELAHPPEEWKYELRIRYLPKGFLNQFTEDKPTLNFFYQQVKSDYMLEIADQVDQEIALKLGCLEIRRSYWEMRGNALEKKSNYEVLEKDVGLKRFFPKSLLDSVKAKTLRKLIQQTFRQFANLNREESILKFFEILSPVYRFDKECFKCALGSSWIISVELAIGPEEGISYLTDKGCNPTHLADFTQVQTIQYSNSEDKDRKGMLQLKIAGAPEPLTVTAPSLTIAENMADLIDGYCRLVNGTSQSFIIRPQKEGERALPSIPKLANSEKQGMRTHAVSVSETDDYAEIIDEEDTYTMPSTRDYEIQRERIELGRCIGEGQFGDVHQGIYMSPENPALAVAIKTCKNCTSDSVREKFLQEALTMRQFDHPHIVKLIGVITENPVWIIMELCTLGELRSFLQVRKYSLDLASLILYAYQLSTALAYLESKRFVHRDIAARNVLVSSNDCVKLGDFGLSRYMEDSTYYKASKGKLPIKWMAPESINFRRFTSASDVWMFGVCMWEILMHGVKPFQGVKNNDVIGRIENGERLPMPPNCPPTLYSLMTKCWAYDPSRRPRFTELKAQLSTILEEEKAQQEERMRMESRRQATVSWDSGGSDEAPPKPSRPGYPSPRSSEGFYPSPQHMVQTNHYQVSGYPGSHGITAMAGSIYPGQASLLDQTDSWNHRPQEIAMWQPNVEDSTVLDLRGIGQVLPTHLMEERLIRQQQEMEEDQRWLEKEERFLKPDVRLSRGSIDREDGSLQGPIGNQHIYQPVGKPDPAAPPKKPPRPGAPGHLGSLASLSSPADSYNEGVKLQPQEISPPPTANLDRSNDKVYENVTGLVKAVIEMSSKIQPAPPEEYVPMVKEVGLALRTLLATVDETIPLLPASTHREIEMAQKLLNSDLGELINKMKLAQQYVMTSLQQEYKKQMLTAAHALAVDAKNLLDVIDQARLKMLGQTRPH
Rev-RRE block: disrupts HIV-1 Rev binding to RRE RNA. P05866. Rev peptide-RRE RNA binding, FRET. inhibition, % at 8 µM. 97,000 tested, 0.79% active. AID 704;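 active = inhibition above the screen-wide mean plus 3 SD, cut at about 35% in these data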
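Assay system: Labelled RRE RNA duplex and labelled Rev peptide | Times: 5 min preincubation and 15 min binding, 25 °C | Detection: FRET, ex 480 nm, em 540 and 671 nm | Evaluation: % inhibition of FRET ratio versus controls | Benchmarks: DMSO wells as 0% and neomycin B wells as 100% inhibition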
Plk1 PBD FP: Plk1 (human) PBD binding inhibition; P53350; Plk1 PBD phosphopeptide binding, fluorescence polarization; inhibition, %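 (tested at about 20 µM)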; 97,000 tested, 0.13% active; in the data active = inhibition above about 34%, passing the limit was not always enough
PTK2B oligo ant: Pyk2 (human) oligomerization antagonism; Q293 cells, Pyk2 FERM NanoBiT luminescence; hits give low values; 99,000 tested, 0.83% active; AID 1347419; z-score (the deposit names both 25 µM and 10 µM); Q14289;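 active = Z-score of -3 or lower, scaled per plate to the spread of control and sample wells; inactive = z-score above -3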;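 also: negative z-score means lost luminescence so less FERM oligomerization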
Each line names hits and unclear results; the compound was inactive in the other large screens; [ ] = dose if it differs, or a comment.

N#C/C(=N\Nc1ccc(Cl)cc1)C(=O)c1ccccc1	Cav3 T inh -5.5
O=C(CN1CCCCC1)Nc1ccc(S(=O)(=O)N2CCCCCC2)cc1	none
Cc1cccc(NC(=O)C23CCC(C)(C2Br)C3(C)C)c1 (stereo unspecified)	Cav3 T inh -5.4
CCCCSc1nnc(-c2cc(Br)ccc2N)c(=O)[nH]1	none
Cc1nnc(NC(=O)c2ccc(S(=O)(=O)N(C)Cc3ccccc3)cc2)o1	none
OCCCNC(=S)Nc1ccc2nc(-c3ccccn3)c(-c3ccccn3)nc2c1	Rev-RRE block 36
Cc1cc(Nc2ccc(F)c(Cl)c2)n2ncnc2n1	none (no result: PLK1 kinase inh, FAK inh, Rev-RRE block, Plk1 PBD FP, PTK2B oligo ant)
Cc1ccc(-c2nn(-c3ccccc3)cc2CN(Cc2ccccc2)C(=O)c2ccco2)o1	Cav3 T inh -4
Cc1nn(Cc2ccc(Cl)c(Cl)c2)c(C)c1NC(=O)c1cc(CC(C)C)on1	Cav3 T inh -8.6 (no result: PLK1 kinase inh, FAK inh, Rev-RRE block, Plk1 PBD FP, PTK2B oligo ant)
Cc1cccc(N(CC(=O)NCc2ccc3c(c2)OCO3)C(=O)CCC(=O)Nc2ccccn2)c1C	PTK2B oligo ant -3.1 (no result: Cav3 T inh)
CC(C)CC(c1nnnn1Cc1ccccc1)N1CCC(C(N)=O)CC1 (stereo unspecified)	none
COc1ccc([C@H]2/C=C\CN(Cc3ccc(N(C)C)cc3)[C@@H](C)C(=O)N2Cc2ccc(F)cc2)cc1	none (no result: PLK1 kinase inh, FAK inh, Rev-RRE block, Plk1 PBD FP, PTK2B oligo ant)
CCn1cc(C(=O)NC2CCC(C)CC2)c(=O)c2cc(S(=O)(=O)N3CCCCC3)ccc21 (stereo unspecified)	Cav3 T inh -7.18 (no result: PTK2B oligo ant)
COc1cccc(-c2nnc(SCC(=O)Nc3ccc(OC)c(OC)c3)n2N)c1	none
CC(C)CN1C(=O)NC(NC(=O)c2ccco2)(C(F)(F)F)C1=O (stereo unspecified)	none
COc1ccc2cc3cc(C(=O)NCCN4CCN(c5ccccc5F)CC4)oc3nc2c1	PTK2B oligo ant -3.1
CCN(CC)S(=O)(=O)c1ccc(S(=O)(=O)Nc2ccc(C(=O)N3CCCC3)cc2)cc1	none
COC(=O)c1cc(OC)c(OC)cc1NC(=O)c1c(C)noc1C	none (no result: Cav3 T inh, PTK2B oligo ant)
CCOC(=O)C1=NN(C(=O)Nc2cccc(C(F)(F)F)c2)C2C(=O)N(c3cccc(C(F)(F)F)c3)C(=O)C12 (stereo unspecified)	Cav3 T inh -5.7
COc1ccc(OC2C(=O)N(Cc3ccc4c(c3)OCO4)C2c2sccc2C)cc1 (stereo unspecified)	none
CC(C)Oc1ccccc1C1Nc2ccccc2C(=O)N1c1ccc2c(c1)OCCO2 (stereo unspecified)	none
CC(NC(=S)NCCc1ccccc1)C(c1cccs1)N1CCN(Cc2ccccc2)CC1 (stereo unspecified)	Cav3 T inh -4.6 (no result: PLK1 kinase inh, FAK inh, Rev-RRE block, Plk1 PBD FP, PTK2B oligo ant)
O=C(c1ccco1)N1CCN(S(=O)(=O)c2ccc(F)cc2)CC1	none
Cc1nn(Cc2ccccc2)c(C)c1NC(=O)c1cc(-c2cccs2)on1	Cav3 T inh -4.8
CC(C)Cc1nnc(NC(=O)c2ccncc2)s1	none
COc1ccccc1N1CCN(C(=O)CCNS(=O)(=O)c2ccc(Br)s2)CC1	Cav3 T inh -4.7
CC(C)c1ccc(/C=C2\CC/C(=C\C=N\N(C)C)C2=O)cc1	Rev-RRE block 45.7 (no result: Cav3 T inh)
CCn1nc(C(=O)Nc2cccc3ccccc23)c(Cl)c1Cl	Cav3 T inh -5.7
CCOC(=O)Cn1c(CN(C)Cc2ccccc2)nc2c1c(=O)n(C)c(=O)n2C	FAK inh 53
CNC(=O)c1ccsc1NC(=O)c1ccc(Cl)s1	none (no result: Cav3 T inh, PTK2B oligo ant)
COc1ccc(C(=O)NCc2ccccc2)cc1S(=O)(=O)N1CCCc2ccccc21	Cav3 T inh -5.3
CCOc1ccc(NC(=O)C(C)Oc2ccccc2C(=O)Nc2cccc(Cl)c2Cl)cc1 (stereo unspecified)	none
CCN(CCCNC(=O)C1CCC(=O)N1Cc1ccc(C)cc1)c1cccc(C)c1 (stereo unspecified)	Cav3 T inh -3.4
CCCOC(=O)/C(C(N)=NCc1ccccc1)=C(\O)OCCC	none
Cn1c(SCC(=O)c2ccc3c(c2)OCO3)nnc1C1COc2ccccc2O1 (stereo unspecified)	none
COc1ccc(-c2n[nH]c3c2C(c2ccc(OC)c(OC)c2)N(c2ccccc2)C3=O)cc1 (stereo unspecified)	Cav3 T inh -5.6, PTK2B oligo ant -3
COc1ccc(OC)c(/C=c2\sc3nc(-c4cccs4)nn3c2=O)c1	Rev-RRE block 57
Cc1cccc(N2C(=O)c3cccc4c(N(C)CCO)ccc(c34)C2=O)c1	Rev-RRE block 129[fluorescence artefact?] (no result: Cav3 T inh)
COc1ccc([N+](=O)[O-])cc1NC(=O)CC(C)c1ccccc1 (stereo unspecified)	none
COc1ccc(N(CC(=O)NC2CCCC2)C(=O)Cn2nnc(-c3ccc(C)cc3)n2)cc1OC	none
O=C(NCCNC(=O)c1cc(OCC(F)(F)F)ccc1OCC(F)(F)F)Nc1ccc(OC(F)(F)F)cc1	none
COc1ccc(O)c(/C=c2/sc3nc4cc(C)c(C)cc4n3c2=O)c1	none (no result: PLK1 kinase inh, FAK inh, Rev-RRE block, Plk1 PBD FP)
O=C(CCc1nc2ccccc2[nH]c1=O)OCC(=O)c1ccc(Cl)cc1	none
Cc1c(NC(=O)CN2CCN(c3ccccc3)CC2)c(=O)n(-c2ccccc2)n1C	none
Cc1ccc2oc(=O)c(/C=C(\O)CC(C)C)nc2c1	none (no result: PLK1 kinase inh, Cav3 T inh, FAK inh, Rev-RRE block, Plk1 PBD FP)
Cc1ccccc1N1CCN(C(=O)c2ccc(Oc3ccc(C(F)(F)F)cn3)cc2)CC1	Cav3 T inh -6
CC(C)c1ccc(NC(=O)C(c2ccc3c(c2)OCO3)N2CCN(C(=O)c3ccco3)CC2)cc1 (stereo unspecified)	Cav3 T inh -5.21 (no result: PLK1 kinase inh, FAK inh, Rev-RRE block, Plk1 PBD FP)
CCCCCCCCCCCCN1[C@@H](CC(=O)O)c2cc(F)ccc2S1(=O)=O	none (no result: PLK1 kinase inh, FAK inh, Rev-RRE block, Plk1 PBD FP, PTK2B oligo ant)
NC(=O)NC(=O)Nc1ccccc1Cl	none
O=C1/C(=C\c2ccc3c(c2)OCO3)CCC/C1=C/c1ccc2c(c1)OCO2	none (no result: Cav3 T inh)
O=c1c2cc(F)ccc2[nH]c(=S)n1CCCN1CCOCC1	none
O=C(Nc1nc(-c2ccc3c(c2)OCO3)cs1)C1COc2ccccc2O1 (stereo unspecified)	Cav3 T inh -5.3 (no result: PLK1 kinase inh, FAK inh, Rev-RRE block, Plk1 PBD FP, PTK2B oligo ant)
C=CCOc1cccc(C2C(C(=O)c3ccc(C)o3)=C(O)C(=O)N2Cc2ccncc2)c1 (stereo unspecified)	none
CCc1ccc(C(=O)COC(=O)C(Cc2ccccc2)NC(=O)c2ccc(Cl)cc2)cc1 (stereo unspecified)	Cav3 T inh -4.8
C[C@H](NC(=O)c1nc[nH]c1C(=O)NCCCCCNC(=O)OC(C)(C)C)C(=O)OCc1ccccc1	none (no result: PLK1 kinase inh, FAK inh, Rev-RRE block, Plk1 PBD FP, PTK2B oligo ant)
O=C(CSc1nnc(Cc2cccs2)n1C1CCCCC1)N1CCCc2ccccc21	Cav3 T inh -7.2
Oc1c(Cl)cc(Cl)cc1/C=N/c1nccs1	Cav3 T inh -9.3
O=c1[nH]c(=O)n(Cc2ccco2)c2c1C(C(F)(F)F)(C(F)(F)F)N=C(CCc1ccccc1)N2	PTK2B oligo ant -4
CN(C)c1nc2c(c(=O)n(C)c(=O)n2C)n1Cc1ccccc1	none
COc1ccc(CNC(=O)C2CCCN2S(=O)(=O)c2ccccc2)cc1 (stereo unspecified)	none
Cn1c(=O)c2c(nc(CN3CCc4ccccc4C3)n2Cc2cccc(Cl)c2)n(C)c1=O	Cav3 T inh -4.2 (no result: PLK1 kinase inh, FAK inh, Rev-RRE block, Plk1 PBD FP, PTK2B oligo ant)
Cc1ccc(N2C(=O)CSC23C(=O)Nc2ccccc23)cc1 (stereo unspecified)	none
Cc1ccc2nc(SCC(=O)N3c4ccccc4CC3C)c(C)cc2c1 (stereo unspecified)	none
N#CC1=C(N)NC(SCc2ccccc2)=C(C#N)C12CCCCC2	none (no result: Cav3 T inh)
